How the values were obtained:
[1] = Toxicity in ip dosed Mus musculus Swiss-Webster (mouse) assessed as mortality measured after 24 hr; format: organism-based; conditions: in vivo
Musca domestica [2] = assay: Toxicity against SCR-susceptible Musca domestica (house fly) assessed as immobility compound administered by intrathoracic injection 2 hr after piperonyl butoxide treatment measured 4 hr post compound treatment; format: functional
Outline: (§1)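 Houseflies first received 7.5 μg piperonyl butoxide in 0.5 μL acetone topically on the abdomen. After 2 h they were given the test compound by intrathoracic injection in 1 μL of 50% aqueous ethanol. Flies immobilised at 4 h were scored, and KD50 came from log dose–probit plots. Two independent experiments were run, each with 10 flies per dose and 1.5–2-fold dose spacing.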

Ryanodine receptor 1 [3] = molecular target: T1, Ryanodine receptor 1 (Oryctolagus cuniculus, UniProt P11716)
Musca domestica [4] = assay: Drug metabolism in SCR-susceptible Musca domestica (house fly) assessed as unidentified metabolite intermediate Rf in exctreta at 160 ug/g after 4 hr by TLC method; format: ADME, organism-based; conditions: in vivo
Musca domestica [5] = assay: Drug metabolism in SCR-susceptible Musca domestica (house fly) assessed as unidentified metabolite intermediate Rf in exctreta at 160 ug/g after 1 hr by TLC method; format: ADME, organism-based; conditions: in vivo
Outline: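 Excreta were extracted with MeOH, then run on TLC on 0.20-mm silica gel in 15% MeOH/CHCl3. Metabolites were detected by liquid scintillation counting.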

Musca domestica [6] = assay: Ratio of compound KD50 to ryanodine KD50 for SCR-susceptible Musca domestica (house fly) assessed as immobility compound administered by intrathoracic injection 2 hr after piperonyl butoxide treatment measured 4 hr post compound treatment; format: functional; outline: as §1
Musca domestica [7] = assay: Toxicity against SCR-susceptible Musca domestica (house fly) assessed as immobility compound administered by intrathoracic injection measured 4 hr post compound treatment; format: functional
Outline: (§2)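 Houseflies without piperonyl butoxide pretreatment received ryanoid by intrathoracic injection in 50% aqueous ethanol. Knockdown (immobility) was scored 4 h after treatment, and KD50 came from log dose–probit plots. Two independent experiments were run, each with 10 flies per dose and 1.5–2-fold dose spacing.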

Ryanodine receptor 1 [8] = molecular target: T1, Ryanodine receptor 1; assay: Ratio of compound IC50 to ryanodine IC50 for Ca2+-ryanodine receptor in Oryctolagus cuniculus (rabbit) skeletal muscle sarcoplasmic reticulum after 80 min by competitive inhibition assay; format: ADME
Outline: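 Rabbit fast skeletal muscle heavy SR (terminal cisternae) receptor, solubilised with 1 M NaCl, 1 mg CHAPS/mg protein and 40 mM Tris/maleate pH 7.1. […] Incubation was 80 min at 37°C, then GF/C filtration. IC50 came from Hill regression.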

Musca domestica [9] = assay: Ratio of compound KD50 to ryanodine KD50 for SCR-susceptible Musca domestica (house fly) assessed as immobility compound administered by intrathoracic injection measured 4 hr post compound treatment; format: ADME, organism-based; conditions: in vivo, other; outline: as §2
Mus musculus = assay: Ratio of compound LC50 to ryanodine LC50 for ip dosed Mus musculus Swiss-Webster (mouse) assessed as mortality measured after 24 hr; format: ADME, organism-based; conditions: in vivo

T1 sequence (P11716 whole entry): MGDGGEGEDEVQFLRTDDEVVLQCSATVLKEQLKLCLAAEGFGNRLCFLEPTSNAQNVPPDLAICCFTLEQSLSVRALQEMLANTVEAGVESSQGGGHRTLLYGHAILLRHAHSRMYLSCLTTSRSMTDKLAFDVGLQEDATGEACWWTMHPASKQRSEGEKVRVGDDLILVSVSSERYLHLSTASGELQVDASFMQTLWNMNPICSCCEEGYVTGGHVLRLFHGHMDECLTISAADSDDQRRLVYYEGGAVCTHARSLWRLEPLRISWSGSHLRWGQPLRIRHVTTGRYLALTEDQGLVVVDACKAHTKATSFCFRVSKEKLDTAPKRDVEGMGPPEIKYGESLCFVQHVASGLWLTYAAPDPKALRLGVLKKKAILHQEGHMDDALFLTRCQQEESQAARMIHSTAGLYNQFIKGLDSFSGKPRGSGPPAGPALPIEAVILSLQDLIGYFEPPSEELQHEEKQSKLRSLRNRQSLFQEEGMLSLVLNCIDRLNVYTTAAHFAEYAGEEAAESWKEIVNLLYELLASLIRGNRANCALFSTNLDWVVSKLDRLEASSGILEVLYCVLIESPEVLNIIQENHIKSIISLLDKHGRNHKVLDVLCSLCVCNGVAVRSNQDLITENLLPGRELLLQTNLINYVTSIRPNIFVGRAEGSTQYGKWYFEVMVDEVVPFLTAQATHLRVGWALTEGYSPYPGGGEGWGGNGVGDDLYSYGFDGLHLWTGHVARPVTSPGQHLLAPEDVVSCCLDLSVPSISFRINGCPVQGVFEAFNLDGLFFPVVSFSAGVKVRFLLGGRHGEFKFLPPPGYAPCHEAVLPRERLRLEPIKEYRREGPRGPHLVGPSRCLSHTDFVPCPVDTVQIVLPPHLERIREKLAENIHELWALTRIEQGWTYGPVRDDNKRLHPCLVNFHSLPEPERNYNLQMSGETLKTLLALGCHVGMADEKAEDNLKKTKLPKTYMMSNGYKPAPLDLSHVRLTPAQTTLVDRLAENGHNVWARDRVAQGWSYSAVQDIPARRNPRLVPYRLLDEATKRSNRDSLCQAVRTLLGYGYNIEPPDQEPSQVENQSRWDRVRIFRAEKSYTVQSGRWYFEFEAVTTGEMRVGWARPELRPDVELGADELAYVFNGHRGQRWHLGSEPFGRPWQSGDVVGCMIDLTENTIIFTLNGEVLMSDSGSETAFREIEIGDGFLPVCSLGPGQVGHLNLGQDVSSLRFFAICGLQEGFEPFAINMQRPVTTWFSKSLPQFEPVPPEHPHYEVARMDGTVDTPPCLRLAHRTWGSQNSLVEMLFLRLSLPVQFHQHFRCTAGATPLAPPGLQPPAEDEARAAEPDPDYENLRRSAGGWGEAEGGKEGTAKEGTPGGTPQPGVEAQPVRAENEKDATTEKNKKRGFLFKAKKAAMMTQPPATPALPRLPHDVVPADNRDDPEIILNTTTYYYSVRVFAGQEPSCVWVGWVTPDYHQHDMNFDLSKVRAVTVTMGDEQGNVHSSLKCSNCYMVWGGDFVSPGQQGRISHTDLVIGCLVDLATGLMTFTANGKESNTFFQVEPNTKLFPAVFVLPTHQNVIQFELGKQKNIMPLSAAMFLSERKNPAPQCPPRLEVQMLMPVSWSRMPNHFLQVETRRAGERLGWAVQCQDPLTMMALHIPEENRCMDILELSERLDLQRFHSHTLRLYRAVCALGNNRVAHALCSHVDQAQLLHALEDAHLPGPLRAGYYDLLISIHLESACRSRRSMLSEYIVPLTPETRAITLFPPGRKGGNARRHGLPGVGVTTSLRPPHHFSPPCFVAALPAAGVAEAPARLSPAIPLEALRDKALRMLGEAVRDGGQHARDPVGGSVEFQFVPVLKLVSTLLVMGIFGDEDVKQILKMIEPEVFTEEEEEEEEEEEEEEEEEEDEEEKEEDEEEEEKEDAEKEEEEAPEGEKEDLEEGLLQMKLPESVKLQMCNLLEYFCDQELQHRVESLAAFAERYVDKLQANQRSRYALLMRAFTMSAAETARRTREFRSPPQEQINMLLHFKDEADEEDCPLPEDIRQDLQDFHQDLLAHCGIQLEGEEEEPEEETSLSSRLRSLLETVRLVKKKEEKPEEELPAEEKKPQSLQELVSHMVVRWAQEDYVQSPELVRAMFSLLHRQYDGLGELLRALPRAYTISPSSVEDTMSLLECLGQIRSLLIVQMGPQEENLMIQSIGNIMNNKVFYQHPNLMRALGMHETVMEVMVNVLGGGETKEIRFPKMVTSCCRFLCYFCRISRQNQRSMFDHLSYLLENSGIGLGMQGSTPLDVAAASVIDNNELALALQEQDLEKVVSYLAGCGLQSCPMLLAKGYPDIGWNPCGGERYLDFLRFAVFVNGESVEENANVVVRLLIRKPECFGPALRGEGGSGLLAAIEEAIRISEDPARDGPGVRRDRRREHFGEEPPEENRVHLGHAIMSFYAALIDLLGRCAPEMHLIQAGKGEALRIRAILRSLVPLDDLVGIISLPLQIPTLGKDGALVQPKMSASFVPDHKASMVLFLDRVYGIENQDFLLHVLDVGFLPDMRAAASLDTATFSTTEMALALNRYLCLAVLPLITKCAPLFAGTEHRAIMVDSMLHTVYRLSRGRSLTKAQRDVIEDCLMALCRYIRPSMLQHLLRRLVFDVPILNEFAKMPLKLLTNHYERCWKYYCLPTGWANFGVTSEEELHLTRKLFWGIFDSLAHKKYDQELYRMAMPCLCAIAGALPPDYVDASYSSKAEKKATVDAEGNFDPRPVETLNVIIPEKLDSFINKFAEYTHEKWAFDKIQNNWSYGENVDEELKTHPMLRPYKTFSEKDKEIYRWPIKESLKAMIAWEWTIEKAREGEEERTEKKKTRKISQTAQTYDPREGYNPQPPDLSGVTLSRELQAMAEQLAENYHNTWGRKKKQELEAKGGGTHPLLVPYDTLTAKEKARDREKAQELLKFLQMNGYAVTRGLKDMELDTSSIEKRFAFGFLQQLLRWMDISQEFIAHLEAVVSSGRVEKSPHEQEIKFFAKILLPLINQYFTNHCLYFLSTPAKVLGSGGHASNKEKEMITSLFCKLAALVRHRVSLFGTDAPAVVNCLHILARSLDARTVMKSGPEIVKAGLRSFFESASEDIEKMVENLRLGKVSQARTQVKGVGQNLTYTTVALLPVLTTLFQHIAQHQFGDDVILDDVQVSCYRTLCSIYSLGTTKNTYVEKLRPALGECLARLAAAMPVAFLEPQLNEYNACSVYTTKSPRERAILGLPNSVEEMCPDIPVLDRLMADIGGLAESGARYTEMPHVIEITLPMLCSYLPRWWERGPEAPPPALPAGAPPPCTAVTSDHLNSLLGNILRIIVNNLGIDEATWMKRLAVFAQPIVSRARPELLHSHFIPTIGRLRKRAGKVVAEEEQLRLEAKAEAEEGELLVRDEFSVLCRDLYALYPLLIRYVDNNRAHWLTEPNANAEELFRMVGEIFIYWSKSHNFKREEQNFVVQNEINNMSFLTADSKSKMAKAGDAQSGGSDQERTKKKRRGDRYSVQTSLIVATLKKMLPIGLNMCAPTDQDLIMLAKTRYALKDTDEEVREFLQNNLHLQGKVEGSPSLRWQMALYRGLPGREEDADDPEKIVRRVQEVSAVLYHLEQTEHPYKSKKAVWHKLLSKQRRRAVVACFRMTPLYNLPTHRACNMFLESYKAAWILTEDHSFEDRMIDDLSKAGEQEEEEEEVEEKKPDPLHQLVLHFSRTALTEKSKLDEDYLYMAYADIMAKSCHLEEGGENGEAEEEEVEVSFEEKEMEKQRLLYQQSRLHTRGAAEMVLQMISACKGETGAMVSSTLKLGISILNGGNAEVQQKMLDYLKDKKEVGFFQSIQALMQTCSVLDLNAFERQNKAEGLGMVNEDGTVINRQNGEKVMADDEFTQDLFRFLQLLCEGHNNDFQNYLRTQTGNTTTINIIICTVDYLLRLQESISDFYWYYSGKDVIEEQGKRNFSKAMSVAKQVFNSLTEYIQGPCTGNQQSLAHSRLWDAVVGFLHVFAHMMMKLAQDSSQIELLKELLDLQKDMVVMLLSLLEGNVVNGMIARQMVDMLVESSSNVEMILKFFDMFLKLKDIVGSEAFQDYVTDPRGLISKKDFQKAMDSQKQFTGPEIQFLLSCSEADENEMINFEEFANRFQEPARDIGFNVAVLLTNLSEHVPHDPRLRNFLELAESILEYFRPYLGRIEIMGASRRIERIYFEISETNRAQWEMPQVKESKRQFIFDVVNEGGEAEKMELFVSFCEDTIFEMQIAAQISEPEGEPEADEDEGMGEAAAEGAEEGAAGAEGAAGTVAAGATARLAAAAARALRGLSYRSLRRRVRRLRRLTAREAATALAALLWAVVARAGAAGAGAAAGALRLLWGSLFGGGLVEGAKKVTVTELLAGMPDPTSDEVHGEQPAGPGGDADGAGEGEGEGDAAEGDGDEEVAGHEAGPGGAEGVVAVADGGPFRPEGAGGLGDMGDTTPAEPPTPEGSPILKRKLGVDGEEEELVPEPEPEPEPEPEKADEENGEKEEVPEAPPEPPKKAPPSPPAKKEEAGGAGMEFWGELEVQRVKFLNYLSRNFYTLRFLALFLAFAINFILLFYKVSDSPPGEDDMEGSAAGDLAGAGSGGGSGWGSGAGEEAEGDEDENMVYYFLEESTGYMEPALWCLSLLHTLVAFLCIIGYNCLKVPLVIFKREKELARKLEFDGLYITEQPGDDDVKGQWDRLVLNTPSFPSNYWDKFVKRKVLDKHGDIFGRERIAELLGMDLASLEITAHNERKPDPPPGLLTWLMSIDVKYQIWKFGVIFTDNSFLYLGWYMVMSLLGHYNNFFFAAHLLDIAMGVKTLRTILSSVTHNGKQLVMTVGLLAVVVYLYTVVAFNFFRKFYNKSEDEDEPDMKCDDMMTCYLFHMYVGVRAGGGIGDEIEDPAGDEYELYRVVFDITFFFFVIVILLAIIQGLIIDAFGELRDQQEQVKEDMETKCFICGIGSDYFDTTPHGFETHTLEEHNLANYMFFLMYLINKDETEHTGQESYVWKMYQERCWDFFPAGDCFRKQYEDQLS

Row | Compound | LD50 at 24 h [1] | KD50 (Musca domestica [2]) | IC50 (Ryanodine receptor 1 [3]) | also measured
1 | CC(C)[C@@]1(O)[C@@H](OC(=O)c2ccc[nH]2)[C@@]2(O)[C@@]3(C)C[C@]4(O)O[C@@]5([C@H](O)C6(CC[C@]35O)CO6)[C@@]2(O)[C@]14C (stereo not given in full) [9,21-EPOXYRYANODINE] | 1.5 mg/kg | 0.3 µg/g | 140 nM | 
2 | CC(C)[C@@]1(O)[C@@H](OC(=O)c2ccc[nH]2)[C@@]2(O)[C@@]3(C)C[C@]4(O)O[C@@]5([C@H](O)[C@H](C)CC[C@]35O)[C@@]2(O)[C@]14C [EPIRYANODINE] | 0.47 mg/kg |  |  | 
3 | CO[C@@H]1[C@@H](C)CC[C@]2(O)[C@]3(C)C[C@]4(OC)O[C@]12[C@]1(O)[C@@]3(OC)[C@H](OC(=O)c2cccn2C)[C@](O)(C(C)C)[C@]41C | > 20 mg/kg | >20 µg/g | > 10000 nM | 
4 | C=C1CC[C@]2(O)[C@]3(C)C[C@]4(O)O[C@@]2([C@@H]1O)[C@]1(O)[C@@]3(O)[C@H](O)[C@](O)(C(C)C)[C@@]14C [DIDEHYDRORYANODOL] | > 20 mg/kg | 0.36 µg/g | 10000 nM | 
5 | CC(C)[C@@]1(O)[C@@H](OC(=O)c2[nH]c(Br)c(Br)c2Br)[C@@]2(O)[C@@]3(C)C[C@]4(O)O[C@@]5([C@H](O)[C@@H](C)CC[C@]35O)[C@@]2(O)[C@]14C [24,25,26-TRIBROMORYANODINE] | > 20 mg/kg |  | > 10000 nM | 
6 | CC1=CC[C@]2(O)[C@]3(C)C[C@]4(O)O[C@@]2(C1=O)[C@]1(O)[C@@]3(O)[C@H](OC(=O)c2ccc[nH]2)[C@](O)(C(C)C)[C@@]14C | > 5 mg/kg |  | 7300 nM | 
7 | C=C1CC[C@]2(O)[C@]3(C)C[C@]4(O)O[C@@]2([C@@H]1O)[C@]1(O)[C@@]3(O)[C@H](OC(=O)c2ccc[nH]2)[C@](O)(C(C)C)[C@@]14C [DEHYDRORYANODINE] | 0.1 mg/kg | 0.03 µg/g | 13 nM | 
8 | CC(C)[C@@]1(O)[C@@H](OC(=O)c2ccc[nH]2)[C@@]2(O)[C@@]3(C)C[C@]4(O)O[C@@]5([C@H](O)[C@@H](C)CC[C@]35O)[C@@]2(O)[C@@]14C [RYANODINE] | 0.1 mg/kg |  |  | 
9 | CC(C)[C@@]1(O)[C@@H](OC(=O)c2cc[nH]c2)[C@@]2(O)[C@]3(C)C[C@@]4(O)O[C@@]5([C@H](O)[C@@H](C)CC[C@]35O)[C@@]2(O)[C@@]41C [RYANODINE] |  |  |  | Drug metabolism (Musca domestica [4]): Active; Drug metabolism (Musca domestica [5]): Active
10 | CC(C)[C@@]1(O)[C@@H](OC(=O)c2ccc[nH]2)[C@@]2(O)[C@@]3(C)C[C@]4(O)O[C@@]5([C@H](O)[C@](O)(CO)CC[C@]35O)[C@@]2(O)[C@]14C [9,21-DIHYDROXYRYANODINE] |  | 10 µg/g | 4900 nM | 
11 | CC(CO)[C@@]1(O)[C@@H](OC(=O)c2ccc[nH]2)[C@@]2(O)[C@@]3(C)C[C@]4(O)O[C@@]5([C@H](O)[C@@H](C)CC[C@]35O)[C@@]2(O)[C@]14C (stereo not given in full) [18-HYDROXYRYANODINE] | 0.9 mg/kg |  | 88 nM | 
12 | CCCCn1cccc1C(=O)O[C@H]1[C@@]2(O)[C@@]3(C)C[C@]4(O)O[C@@]5([C@H](O)[C@@H](C)CC[C@]35O)[C@@]2(O)[C@]4(C)[C@@]1(O)C(C)C [N-BUTYLRYANODINE] |  |  | 860 nM | 
13 | CO[C@@]12C[C@@]3(C)[C@@]4(O)CC[C@H](C)[C@@H](O)[C@]4(O1)[C@]1(O)[C@@]3(OC)[C@H](OC(=O)c3cccn3C)[C@](O)(C(C)C)[C@]21C | > 20 mg/kg | >20 µg/g | 4500 nM | 
14 | CC(C)[C@@]1(O)[C@@H](OC(=O)c2cccn2Cc2ccccc2)[C@@]2(O)[C@@]3(C)C[C@]4(O)O[C@@]5([C@H](O)[C@@H](C)CC[C@]35O)[C@@]2(O)[C@]14C [N-BENZYLRYANODINE] | 6.3 mg/kg |  | 310 nM | 
15 | CC(C)[C@@]1(O)[C@@H](O)[C@@]2(O)[C@@]3(C)C[C@]4(O)O[C@@]5([C@H](O)[C@@H](C)CC[C@]35O)[C@@]2(O)[C@]14C [RYANODOL] | > 20 mg/kg | 0.34 µg/g | 35000 nM | Ratio (Musca domestica [6]): 3.6; KD50 (Musca domestica [7]): 1.1 µg/g; Ratio IC50 (Ryanodine receptor 1 [8]): 3500; Ratio (Musca domestica [9]): 0.8; Ratio (Mus musculus): > 200
16 | CO[C@@]12C[C@@]3(C)[C@@]4(O)CC[C@H](C)[C@@H](O)[C@]4(O1)[C@]1(O)[C@@]3(O)[C@H](OC(=O)c3cccn3C)[C@](O)(C(C)C)[C@]21C | 17 mg/kg | >20 µg/g | 280 nM | 
17 | CC1=C(C(C)C)[C@@H](OC(=O)c2ccc[nH]2)[C@@]2(O)[C@@]3(C)CC(=O)O[C@@]4([C@H](O)[C@@H](C)CC[C@]34O)[C@@]12O [ANHYDRORYANODINE] | > 20 mg/kg |  | > 10000 nM | 
18 | CC(=O)O[C@@H]1[C@@H](C)CC[C@]2(O)[C@]3(C)C[C@]4(O)O[C@]12[C@]1(O)[C@@]3(O)[C@H](OC(=O)c2ccc[nH]2)[C@](O)(C(C)C)[C@@]14C [10-ACETYLRYANODINE] |  | 0.5 µg/g | 140 nM | 
19 | CC(C)[C@@]1(O)[C@@H](OC(=O)c2ccc[nH]2)[C@@]2(O)[C@@]3(C)C[C@]4(O)O[C@@]5(C(=O)[C@@H](C)CC[C@]35O)[C@@]2(O)[C@]14C [10-KETORYANODINE] | 0.55 mg/kg | >20 µg/g | 100 nM | 
20 | CO[C@@]12C[C@@]3(C)[C@@]4(OC)CC[C@H](C)[C@@H](O)[C@]4(O1)[C@]1(O)[C@@]3(O)[C@H](OC(=O)c3cccn3C)[C@](O)(C(C)C)[C@]21C |  | 12 µg/g | 1300 nM | 

— ChEMBL document CHEMBL3045240 (J Med Chem, 1987)
